Assay results: PMC9082781 (ACS infectious diseases, 2021)
Converted amounts (≈) assume the structure as drawn. Read-outs that look alike come from different tables or passages of the source. Non-standard residues stand in square brackets, D forms with d. Residues, ends and D or L forms follow the SMILES beside them. *: point of attachment. Decanoyl = CCCCCCCCCC(=O)*; Octanoyl = CCCCCCCC(=O)*

Tests used:
S. aureus USA300 LAC [1] = assay: Resistance development, multiple passage experiment; type: cell-based, Staphylococcus aureus; details: 14 days/passages at sub-MIC; average of three independent experiments
S. aureus USA300 LAC [2] = details: for Minimal inhibitory concentration (MIC): USA300, pH 7.4
[3] = tested on: Klebsiella pneumonia ATCC 13883; type: cell-based, Klebsiella pneumoniae
S. aureus V8 protease = S. aureus V8 protease (Staphylococcus aureus, UniProt P0C1U8); type: in vitro ADME; details: 10 mM PBS pH 7.4, 37 °C, 3 h and 1 day, SDS-PAGE, Coomassie
Chain of S. aureus V8 protease (P0C1U8 69-336): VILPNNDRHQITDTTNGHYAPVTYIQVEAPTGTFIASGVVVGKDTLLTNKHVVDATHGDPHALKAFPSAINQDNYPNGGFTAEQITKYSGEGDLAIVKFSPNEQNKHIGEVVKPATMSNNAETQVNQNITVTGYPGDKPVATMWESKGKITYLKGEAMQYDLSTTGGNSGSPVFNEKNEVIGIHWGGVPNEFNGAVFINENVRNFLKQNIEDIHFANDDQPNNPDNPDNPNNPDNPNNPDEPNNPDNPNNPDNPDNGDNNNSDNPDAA

E. coli ATCC25922 [4] = tested on: E. coli ATCC25922
human red blood cells [5] = type: cell-based; details: red cells of human, 1 h
[6] = tested on: MCP-1, IL-17A, IL-10, TNF-α; assay: Cytokine levels in tissues surrounding catheters; type: in vivo, mouse; details: tissue surrounding catheter, day 3 after peptide treatment
Procedure, shortened: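 Catheter biofilm mouse model under ketamine/xylazine (100/10 mg/kg) anesthesia. Peptide 15 mg/kg injected at five sites in and around the catheter 2 h post infection. Untreated infected and uninfected-catheter groups included. Day 3: CO₂ euthanasia, peri-catheter tissue harvested and homogenized, stored at −80 °C. Cytokines quantified by individual mouse cytokine ELISA kits in duplicate with standards.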

fungal proteinase K = fungal proteinase K (Parengyodontium album, UniProt P06873); assay: Protease stability by SDS-PAGE, proteinase K; type: in vitro ADME; details: 10 mM PBS pH 7.4, 37 °C, 1 day, Coomassie
Chain of fungal proteinase K (P06873 106-384): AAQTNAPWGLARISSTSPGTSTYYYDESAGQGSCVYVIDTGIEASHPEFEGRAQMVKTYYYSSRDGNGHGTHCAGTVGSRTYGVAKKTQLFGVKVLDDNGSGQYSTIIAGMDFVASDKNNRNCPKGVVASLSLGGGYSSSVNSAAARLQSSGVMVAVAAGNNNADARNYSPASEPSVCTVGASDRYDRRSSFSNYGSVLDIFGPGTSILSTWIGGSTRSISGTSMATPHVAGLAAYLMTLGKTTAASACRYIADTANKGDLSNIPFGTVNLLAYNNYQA

HaCaT cells = type: cell-based, human
S. aureus USA300 LAC [7] = assay: Systemic efficacy in neutropenic murine infection model; type: in vivo, mouse; details: neutropenic mice, single dose 5 mg/kg i.p., n = 8, vs untreated
Procedure, shortened: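 Female C57BL/6 mice, 6 weeks old, made neutropenic with cyclophosphamide (day 1 150 mg/kg, day 4 100 mg/kg). Day 5: i.p. infection with ~2×10⁶ CFU S. aureus USA300. Single i.p. peptide dose 2 h later. Spleen, liver, lung and kidney weighed, homogenized in PBS, diluted, plated on blood agar (37 °C, overnight). CFU per tissue; Mann-Whitney test.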

S. aureus USA300 LAC [8] = assay: Bacterial membrane permeation; type: cell-based, Staphylococcus aureus; details: 12.5 μM, 37 °C, fluorescence read every 5 min
Procedure, shortened: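 Exponential-phase S. aureus USA300 at final OD600 ~0.1 in TSB or PBS, with propidium iodide (20 μM as added) and serially diluted peptide (12.5 μM in figure). Daptomycin and rifamycin serve as controls. Incubated at 37 °C with 100 rpm shaking in a plate reader. Fluorescence (ex 584/em 620 nm) read every 5 min for 24 cycles; average values plotted.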

P. aeruginosa PAO1 [9] = type: cell-based, Pseudomonas aeruginosa
C57BL/6 mice = assay: In vivo toxicity; design: species or system mouse
human red blood cells [10] = details: LL-37; ref [36]; cited from earlier work
E. coli ATCC25922 [11] = details: LL-37; ref [36]; cited from earlier work
[12] = tested on: Klebsiella pneumonia ATCC 13883; details: LL-37; ref [36]; cited from earlier work
P. aeruginosa PAO1 [13] = details: LL-37; ref [36]; cited from earlier work

Compound | MIC increase during serial passages (S. aureus USA300 LAC [1]) | Minimal inhibitory concentration (MIC) (S. aureus USA300 LAC [2]) [µM] | MIC KP [3] [µM] | stability to S. aureus V8 protease (S. aureus V8 protease) | MIC EC (E. coli ATCC25922 [4]) [µM] | HC50 (human red blood cells [5]) [µM] | relative toxicity to HaCaT cells (HaCaT cells) | membrane permeation (propidium iodide fluorescence) (S. aureus USA300 LAC [8]) | MIC PA (P. aeruginosa PAO1 [9]) [µM] | other results
CCOc1ccc2ccccc2c1C(=O)N[C@@H]1C(=O)N2[C@@H]1SC(C)(C)[C@@H]2C(=O)O [nafcillin, reference compound] | over 30 fold |  |  |  |  |  |  |  |  | 
CCCCCCCCCC(=O)N[C@@H](CCCCN)C(=O)N[C@@H](CCCNC(=N)N)C(=O)N[C@H](C(=O)N[C@@H](Cc1c[nH]c2ccccc12)C(=O)N[C@@H](CCC(N)=O)C(=O)N[C@@H](CCCNC(=N)N)C(=O)N[C@H](C(=O)N[C@@H](CCCCN)C(N)=O)[C@@H](C)CC)[C@@H](C)CC [Peptide C10-KR8] (Decanoyl-KRIWQRIK-NH2) |  | 3.1 (≈ 3.97 µg/mL) | 50 (≈ 64 µg/mL) | except for S. aureus V8 protease | 12.5 (≈ 16 µg/mL) | 300 |  |  |  | MIC SA (S. aureus USA300 LAC [2]; USA300): 1.5 to 3.1 µM
CCCCCCCCCC(=O)N[C@H](CCCCN)C(=O)N[C@H](CCCNC(=N)N)C(=O)N[C@@H](C(=O)N[C@H](Cc1c[nH]c2ccccc12)C(=O)N[C@H](CCC(N)=O)C(=O)N[C@H](CCCNC(=N)N)C(=O)N[C@@H](C(=O)N[C@H](CCCCN)C(N)=O)[C@H](C)CC)[C@H](C)CC [Peptide C10-KR8d] (Decanoyl-[dK][dR][dI][dW][dQ][dR][dI][dK]-NH2) | no changes | 3.1 (≈ 3.97 µg/mL) | 25 (≈ 32 µg/mL) | resistant |  | 300 | slightly more toxic than C10-KR8 | able to permeate the membranes | 6.2 (≈ 7.94 µg/mL) | IL-10 level [6]: decrease; IL-17A level [6]: up-regulation; MCP-1/CCL2 level [6]: up-regulation; TNFα level [6]: decrease; stability to fungal proteinase K (fungal proteinase K): resistant; CFU decrease in kidney (S. aureus USA300 LAC [7]): not in spleen and kidney; CFU decrease in spleen (S. aureus USA300 LAC [7]): not in spleen and kidney; survival (C57BL/6 mice; 10 mg/kg i.p., female C57BL/6 mice n=3, 5 days observation): all mice survived; survival (C57BL/6 mice; 20 mg/kg i.p., female C57BL/6 mice n=3, 5 days observation): all mice survived; survival (C57BL/6 mice; 40 mg/kg i.p., female C57BL/6 mice n=3, died in a day): all mice died; maximal tolerated dose (MTD) (C57BL/6 mice; i.p., C57BL/6 mice, 20 mg/kg or more but less than 40 mg/kg): ≥ 20 mg/kg
CC[C@H](C)[C@H](NC(=O)[C@H](CCCCN)NC(=O)[C@H](CCC(=O)O)NC(=O)[C@H](CCCCN)NC(=O)[C@H](CO)NC(=O)[C@H](CCCCN)NC(=O)[C@H](CCCNC(=N)N)NC(=O)[C@H](Cc1ccccc1)NC(=O)[C@H](Cc1ccccc1)NC(=O)[C@H](CC(=O)O)NC(=O)CNC(=O)[C@H](CC(C)C)NC(=O)[C@@H](N)CC(C)C)C(=O)NCC(=O)N[C@@H](CCCCN)C(=O)N[C@@H](CCC(=O)O)C(=O)N[C@@H](Cc1ccccc1)C(=O)N[C@@H](CCCCN)C(=O)N[C@@H](CCCNC(=N)N)C(=O)N[C@H](C(=O)N[C@H](C(=O)N[C@@H](CCC(N)=O)C(=O)N[C@@H](CCCNC(=N)N)C(=O)N[C@H](C(=O)N[C@@H](CCCCN)C(=O)N[C@@H](CC(=O)O)C(=O)N[C@@H](Cc1ccccc1)C(=O)N[C@@H](CC(C)C)C(=O)N[C@@H](CCCNC(=N)N)C(=O)N[C@@H](CC(N)=O)C(=O)N[C@@H](CC(C)C)C(=O)N[C@H](C(=O)N1CCC[C@H]1C(=O)N[C@@H](CCCNC(=N)N)C(=O)N[C@H](C(=O)N[C@@H](CCC(=O)O)C(=O)N[C@@H](CO)C(=O)O)[C@@H](C)O)C(C)C)[C@@H](C)CC)C(C)C)[C@@H](C)CC [LL-37] |  |  |  |  |  |  |  |  |  | Minimal inhibitory concentration against S. aureus (S. aureus USA300 LAC [2]; 10% TSB): 50 µM (≈ 225 µg/mL); Minimal inhibitory concentration against S. aureus (S. aureus USA300 LAC [2]; 50% TSB): >50 µM; Minimal inhibitory concentration against S. aureus (S. aureus USA300 LAC [2]; 100% MHB): >50 µM; Minimal inhibitory concentration against S. aureus (S. aureus USA300 LAC [2]; 100% TSB): >50 µM; HC50 (human red blood cells [10]): 170 µM; MIC EC (E. coli ATCC25922 [11]): 3.1 to 6.2 µM; MIC KP [12]: 6.2 µM (≈ 27.9 µg/mL); MIC PA (P. aeruginosa PAO1 [13]): >50 µM
CO[C@H]1/C=C/O[C@@]2(C)Oc3c(C)c(O)c4c(O)c(cc(O)c4c3C2=O)NC(=O)/C(C)=C\C=C\[C@H](C)[C@H](O)[C@@H](C)[C@@H](O)[C@@H](C)[C@H](OC(C)=O)[C@@H]1C [rifamycin, reference compound] |  |  |  |  |  |  |  | unable to achieve the same effect |  | 
CCCCCCCC(=O)N[C@@H](CCCCN)C(=O)N[C@@H](CCCNC(=N)N)C(=O)N[C@H](C(=O)N[C@@H](Cc1c[nH]c2ccccc12)C(=O)N[C@@H](CCC(N)=O)C(=O)N[C@@H](CCCNC(=N)N)C(=O)N[C@H](C(=O)N[C@@H](CCCCN)C(=O)N[C@@H](CC(=O)O)C(=O)N[C@@H](Cc1ccccc1)C(N)=O)[C@@H](C)CC)[C@@H](C)CC [Peptide C8-KR10] (Octanoyl-KRIWQRIKDF-NH2) |  | 6.2 (≈ 9.39 µg/mL) | 25 (≈ 37.9 µg/mL) |  | 6.2 (≈ 9.39 µg/mL) |  | slightly less toxic than C8-KR10d |  | 6.2 (≈ 9.39 µg/mL) | 
